Measurements: ChEMBL document CHEMBL2176990, “Synthesis and biological evaluation of 5-benzylidenepyrimidine-2,4,6(1H,3H,5H)-trione derivatives for the treatment of obesity-related nonalcoholic fatty liver disease” (J Med Chem, 2012)
Activity calls are given as the source filed them. No cut-off for these calls is given here.

How the values were obtained:
3T3-L1 [1] = experiment: Down-regulation of […] expression in mouse 3T3L1 cells at 10 uM after 24 hrs by ELISA; assay type: functional
Method in brief: (§1)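 3T3-L1 preadipocytes grown to 2 days post-confluence. Differentiated with 0.5 mM IBMX, 0.25 μM dexamethasone and 1 μg/mL insulin for 2 days, then insulin alone for 2 days, then 10% FBS DMEM. On day 12, treated 24 h; secreted adiponectin and leptin measured by ELISA. Three independent experiments.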

3T3-L1 [2] = experiment: Up-regulation of adiponectin expression in mouse 3T3L1 cells at 10 uM after 24 hrs by ELISA; assay type: functional; method in brief: as §1
HepG2 [3] = experiment: Reduction of glucose consumption in insulin-resistant human HepG2 cells at 10 uM after 24 hrs by glucose oxidase method in presence of 22.2 mM of glucose; assay type: functional, cell-based
Method in brief: (§2)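 HepG2 cells in DMEM (22.2 mM glucose) with 10% FBS, exposed to 0.1 μM insulin from plating for 2 days. At confluence, given fresh 22.2 mM glucose DMEM with test agents for 24 h. Medium glucose measured by glucose oxidase. Consumption = blank minus remaining glucose, normalized to MTT. Three independent experiments.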

HepG2 [4] = experiment: Reduction of glucose consumption in insulin-resistant human HepG2 cells at 10 uM after 24 hrs by glucose oxidase method in presence of 0.1 uM of insulin; assay type: functional, cell-based; method in brief: as §2
HepG2 [5] = experiment: Reduction of glucose consumption in insulin-resistant human HepG2 cells at 10 uM after 24 hrs by glucose oxidase method; assay type: functional, cell-based; method in brief: as §2
Rattus norvegicus = experiment: Toxicity in Wistar rat high fat diet-induced NAFLD model assessed as effect on food intake at 150 mg/kg, po qd for 4 weeks; assay type: organism-based; parameters: dose 150 mg/kg, route oral; settings: in vivo, 672 h
Method in brief: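 Male Wistar rats (160−180 g) fed high-fat diet (50.55% calories from fat), n = 10 per group. Dosed orally at 150 mg/kg/day for 4 weeks. Body, liver and fat weights and food intake recorded. Serum lipids, AST, ALT and glucose measured on a biochemistry analyzer. Fasting insulin measured by kit; adiponectin and leptin by ELISA. Mean ± SD; percent change vs HFD group.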

Row | SMILES | Activity (3T3-L1 [1]) | Activity (3T3-L1 [2]) | Activity (HepG2 [3]) | Activity (HepG2 [4]) | Activity (HepG2 [5]) | Activity (Rattus norvegicus)
1 | CN(CCOc1ccc(CC2SC(=O)NC2=O)cc1)c1ccccn1 (stereo not drawn) [ROSIGLITAZONE] | 118.8 pg/mL | 236 pg/mL | Active | Active |  | 
2 | O=C1NC(=O)C(=Cc2ccc(OC3CCN(c4ccc([N+](=O)[O-])cn4)CC3)cc2)C(=O)N1 |  |  |  | inactive | inactive | 
3 | O=C1NC(=O)C(=Cc2ccc(OC3CCN(C(=O)c4ccncc4)CC3)cc2)C(=O)N1 | inactive | Active | Active | Active |  | 
4 | O=C1NC(=O)C(=Cc2ccc(C(=O)N3CCC(Nc4ccc([N+](=O)[O-])cn4)CC3)cc2)C(=O)N1 |  |  |  | inactive | inactive | 
5 | O=C1NC(=O)C(=Cc2ccc(OC3CCN(C(=O)c4ccc(OC(F)F)cc4)CC3)c(F)c2)C(=O)N1 |  |  | Active | Active |  | 
6 | CS(=O)(=O)N(Cc1ccc(C=C2C(=O)NC(=O)NC2=O)cc1)C1CCN(C(=O)c2cccc(OC(F)(F)C(F)F)c2)CC1 |  |  |  | inactive | inactive | 
7 | CS(=O)(=O)N(Cc1ccc(C=C2C(=O)NC(=O)NC2=O)cc1)C1CCN(c2ccc([N+](=O)[O-])cn2)CC1 |  |  |  | inactive | inactive | 
8 | O=C1NC(=O)C(=Cc2ccc(OC3CCN(c4ncccc4C(F)(F)F)CC3)cc2)C(=O)N1 | inactive | Active | Active | Active |  | 
9 | O=C1NC(=O)C(=Cc2ccc(C(=O)NC3CCN(c4ccc([N+](=O)[O-])cn4)CC3)cc2)C(=O)N1 |  |  | Active | Active |  | 
10 | CN(C)C(=N)N=C(N)N [METFORMIN] |  |  |  |  |  | Non-toxic
11 | N#Cc1cccnc1N1CCC(Oc2ccc(C=C3C(=O)NC(=O)NC3=O)cc2)CC1 |  |  |  | inactive | inactive | 
12 | O=C1NC(=O)C(=Cc2ccc(OC3CCN(C(=O)c4cccnc4)CC3)cc2)C(=O)N1 |  |  |  | inactive | inactive | 
13 | COc1cc(OC2CCN(c3ncccc3C#N)CC2)cc(OC)c1C=C1C(=O)NC(=S)NC1=O |  |  |  | inactive | inactive | 
14 | COC(=O)c1sccc1S(=O)(=O)N1CCC(Oc2ccc(C=C3C(=O)NC(=O)NC3=O)cc2F)CC1 |  |  |  | inactive | inactive | 
